The results in this text go back to ChEMBL document CHEMBL1124915, “Inhibitors of human renin. Cyclic peptide analogues containing a D-Phe-Lys-D-Trp sequence” (J Med Chem, 1990).

The structures appear in SMILES notation.

The first assay has as its target T1, Renin (Homo sapiens) (UniProt P00797).
T1 sequence (whole entry): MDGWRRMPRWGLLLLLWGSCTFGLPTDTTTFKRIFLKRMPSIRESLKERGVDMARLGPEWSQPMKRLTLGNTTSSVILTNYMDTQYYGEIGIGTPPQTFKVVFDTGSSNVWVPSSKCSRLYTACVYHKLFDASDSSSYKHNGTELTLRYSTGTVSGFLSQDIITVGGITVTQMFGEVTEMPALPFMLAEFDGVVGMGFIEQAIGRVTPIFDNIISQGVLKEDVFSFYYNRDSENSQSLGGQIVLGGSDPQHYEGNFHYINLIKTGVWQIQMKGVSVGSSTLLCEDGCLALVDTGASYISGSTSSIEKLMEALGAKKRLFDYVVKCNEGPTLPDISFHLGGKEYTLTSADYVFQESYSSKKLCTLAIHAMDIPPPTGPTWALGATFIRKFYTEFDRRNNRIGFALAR
Nature of the assay: Percent inhibition against human renin at the concentration of 1 uM.
The inhibition is the drop in the measured response relative to a control, in per cent. The low end stands for a weak effect, the high end for a strong effect. `CC(C)CCNC(=O)C(Cc1c[nH]c2ccccc12)NC(=O)[C@H](CCCCN)N1C(=O)CN[C@H](CC(C)C)C(=O)N[C@@H](Cc2ccccc2)C1=O` (stereo in doubt) came in with an inhibition of 10%.

The next assay has as its target T2, Renin (Homo sapiens, UniProt P00797).
T2 sequence (P00797 whole entry): T1 sequence (whole entry)
Nature of the assay: Inhibition of human renin.
As usually defined, the IC50 is the concentration that gives 50% inhibition. `CC(C)CCNC(=O)C(Cc1c[nH]c2ccccc12)NC(=O)[C@H](CCCCN)N1C(=O)CN[C@H](Cc2ccccc2)C(=O)N[C@@H](Cc2ccccc2)C1=O` (stereo in doubt) had an IC50 of 2740 nM.
The same measure, in the same setting: with `CC(C)CCNC(=O)C(Cc1c[nH]c2ccccc12)NC(=O)[C@H](CCCCN)N1C(=O)C(c2ccccc2)CCC(=O)N[C@@H](Cc2ccccc2)C1=O` (stereo in doubt) the figure was 1500 nM; with `COC(=O)[C@H](CC(C)C)NC(=O)C(Cc1c[nH]c2ccccc12)NC(=O)[C@H](CSCNC(C)=O)NC(=O)[C@H](Cc1ccccc1)NC(=O)OC(C)(C)C` (stereo in doubt), 40000 nM.
Still for that read-out and setting: with `COC(=O)[C@H](CC(C)C)NC(=O)C(Cc1c[nH]c2ccccc12)NC(=O)[C@H](CCCCN)NC(=O)[C@H](Cc1ccccc1)NC(=O)OCc1ccccc1` (stereo in doubt) the figure was 31000 nM; with `CC(C)CCNC(=O)C(Cc1c[nH]c2ccccc12)NC(=O)[C@H](CCCCN)N1C(=O)COCC(=O)N[C@@H](Cc2ccccc2)C1=O` (stereo in doubt), 2300 nM.
`CC(C)CCNC(=O)C(Cc1c[nH]c2ccccc12)NC(=O)[C@H](CCCCN)N1C(=O)CN[C@@H](Cc2ccccc2)C(=O)N[C@@H](Cc2ccccc2)C1=O` (stereo in doubt) yielded an IC50 of 750 nM.
The same measure, in the same setting: to `COC(=O)[C@H](CC(C)C)NC(=O)C(Cc1c[nH]c2ccccc12)NC(=O)[C@H](CCCCN)N1C(=O)CC[C@H](NC(=O)OCc2ccccc2)C(=O)N[C@@H](Cc2ccccc2)C1=O` (stereo in doubt) belongs 3200 nM; to `CCC(C)CNC(=O)C(Cc1c[nH]c2ccccc12)NC(=O)[C@H](CCCCN)N1C(=O)[C@H](Cc2ccccc2)NC(=O)CCC(C)(C)C1=O` (stereo in doubt), 1400 nM.
Still for that read-out and setting: with `CC(C)CC(C)CNC(=O)C(Cc1c[nH]c2ccccc12)NC(=O)[C@H](CCCCN)N1C(=O)CC(C)CC(=O)N[C@@H](Cc2ccccc2)C1=O` (stereo in doubt) the figure was 240 nM.

Another assay has as its target T1, Renin (Homo sapiens). Nature of the assay: Percent inhibition against human renin at the concentration of 100 uM. A digest of the protocol:
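Each compound was tested twice at 100 µM against partially purified human renal renin with human plasma angiotensinogen in pH 7.0 phosphate buffer with protease inhibitors and 1% DMSO, for 120 min at 30 °C. Angiotensin I generation was quantified by radioimmunoassay and expressed as percent inhibition of the vehicle control rate.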
In the case of `CC(C)CCNC(=O)C(Cc1c[nH]c2ccccc12)NC(=O)[C@H](CCCCN)N1C(=O)CN[C@H](CC(C)C)C(=O)N[C@@H](Cc2ccccc2)C1=O` (stereo in doubt), the inhibition came to 88%.
On the same count and under the same terms, with `CC(C)CCNC(=O)C(Cc1c[nH]c2ccccc12)NC(=O)[C@H](CCCCN)N1C(=O)CSCC(=O)N[C@@H](Cc2ccccc2)C1=O` (stereo in doubt) the figure was 66%; with `CC(C)CCNC(=O)C(Cc1c[nH]c2ccccc12)NC(=O)[C@H](CCCCN)N1C(=O)[C@H](Cc2ccccc2)NC(=O)CN[C@H](Cc2ccccc2)C1=O` (stereo in doubt), 57%.
Compound `CC(C)CCNC(=O)C(Cc1c[nH]c2ccccc12)NC(=O)[C@H](CCCCN)N1C(=O)[C@H](Cc2ccccc2)NCC(=O)N[C@@H](Cc2ccccc2)C1=O` (stereo in doubt) displayed an inhibition of 52%.
With `CCC(C)CNC(=O)C(Cc1c[nH]c2ccccc12)NC(=O)[C@H](CCCCN)N1C(=O)CC(C)(C)CC(=O)N[C@@H](Cc2ccccc2)C1=O` (stereo in doubt), the inhibition was 63%.
In turn, `CC[C@H](C)[C@@H]1NCC(=O)N([C@@H](CCCCN)C(=O)NC(Cc2c[nH]c3ccccc23)C(=O)NCCC(C)C)C(=O)[C@H](Cc2ccccc2)NC1=O` (stereo in doubt) had an inhibition of 84%.

For the next assay, the target named is T1, Renin (Homo sapiens). Description: Percent inhibition against human renin at the concentration of 10 uM.
In turn, `CC(C)CCNC(=O)C(Cc1c[nH]c2ccccc12)NC(=O)[C@H](CCCCN)N1C(=O)CCC(=O)N[C@@H](Cc2ccccc2)C1=O` (stereo in doubt) had an inhibition of 53%.
The compound `CC[C@@H](C)[C@@H]1NCC(=O)N[C@@H](Cc2ccccc2)C(=O)N([C@@H](CCCCN)C(=O)NC(Cc2c[nH]c3ccccc23)C(=O)NCCC(C)C)C1=O` (stereo in doubt) registered an inhibition of 58%.
Same read-out and setting: with `CC[C@H](C)[C@@H]1NCC(=O)N([C@@H](CCCCN)C(=O)NC(Cc2c[nH]c3ccccc23)C(=O)NCCC(C)C)C(=O)[C@H](Cc2ccccc2)NC1=O` (stereo in doubt) the figure was 45%.
